# Shown are actives, neighbours in structure and some others; about 2.3% of the full set was active somewhere.
# TAAR1 antag: antagonists of human TAAR1 | CHO RD-HGA16 TAAR1, Fluo-8 calcium fluorescence, antagonist | inhibition, % at 3 µM | 360,000 compounds, 1.5% hits | AID 624466;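 active = inhibition above a per-plate cutoff, the mean inhibition of test compounds on that plate plus 3 SD, cut at about 49% in these data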;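 also: 0% = DMSO plus EC80 beta-PEA response and 100% = DMSO alone without agonist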
#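 test system = CHO RD-HGA16 cells bearing hTAAR1 | replication = singlicate | controls = DMSO-only wells and EC80 β-PEA-stimulated wells | reagent = EC80 β-phenethylamine stimulus | read-out basis = percent inhibition of PEA-evoked calcium signal, max/basal emission ratio | schedule = seeding 17-24 h prior, 75-min 37 °C, 30-min RT dye loading | signal = kinetic Fluo-8 calcium fluorescence measurement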
# OXTR ag: activates the human oxytocin receptor | CHO-OTR cells, Fluo-8 calcium fluorescence; normalized: DMSO 0%, oxytocin 100% | activation, % at 3 µM | 320,000 compounds, 0.32% hits | AID 2435;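 active = activation above the mean of all tested compounds plus 3 SD, cutoff set per screening run, cut at about 20% in these data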;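 also: peak over basal fluorescence ratio from a 100 s FLIPR kinetic read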
# OXTR potentiator: potentiates the human oxytocin receptor response | activation, % at 3 µM | 320,000 compounds, 0.061% hits | P30559 | AID 2445 | CHO-OTR cells, Fluo-8 calcium fluorescence, potentiator mode; 0% = oxytocin EC15, 100% = EC100;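 active = activation above that plate's cutoff, the mean activation of tested compounds plus 3 SD, cut at about 6.6% in these data, passing the limit was not always enough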;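 also: 100% uses oxytocin at 75 nM as the full agonist control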
#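 test system = CHO-OTR cells, human receptor | compound = single-point 3.0 µM | schedule = 6 min compound pre-incubation at room temperature, 100 s kinetic read | signal = Fluo-8 no-wash calcium dye fluorescence, excitation 470-495 nm, emission 515-575 nm | repeats = single well per compound, singlicate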
# V1aR counter: activates human V1a receptor in oxytocin agonist counter-screen. CHO-V1R cells, Fluo-8 calcium fluorescence, agonist mode; 0% DMSO, 100% 3 nM vasopressin. 320,000 compounds, 0.25% hits. P37288. activation, % at 3 µM;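 active = activation above the mean activation of all tested compounds plus 3 SD, per screening run, cut at about 20% in these data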;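 also: signal is peak over basal fluorescence ratio across a 100 second FLIPR read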
# Target sequence (P37288 whole entry, looked up): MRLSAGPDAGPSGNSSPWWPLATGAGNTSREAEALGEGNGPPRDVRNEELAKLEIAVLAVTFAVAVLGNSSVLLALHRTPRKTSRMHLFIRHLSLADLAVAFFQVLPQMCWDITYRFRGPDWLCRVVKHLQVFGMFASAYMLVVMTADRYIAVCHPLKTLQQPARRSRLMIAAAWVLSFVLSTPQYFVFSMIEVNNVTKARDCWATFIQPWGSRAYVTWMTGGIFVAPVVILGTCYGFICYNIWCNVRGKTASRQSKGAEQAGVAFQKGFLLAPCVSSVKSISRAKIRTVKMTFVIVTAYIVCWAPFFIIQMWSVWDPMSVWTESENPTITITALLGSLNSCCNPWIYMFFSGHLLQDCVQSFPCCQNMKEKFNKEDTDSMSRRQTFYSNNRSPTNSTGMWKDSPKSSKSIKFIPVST
# TAAR1 ag: human TAAR1 agonism; Q96RJ0; CHO RD-HGA16 TAAR1, Fluo-8 calcium fluorescence; vehicle wells 0%, saturating PEA agonist 100%; 360,000 compounds, 0.99% hits; AID 624467; activation, % at 3 µM;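 active = activation above the mean activation of all test compounds in the run plus 3 SD, cut at about 38% in these data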
#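 System: CHO-derived RD-HGA16 cells with stable Gα16 and human TAAR1 / Times: 17-24 h plating, Fluo-8 75 min 37 °C, 30 min RT / Technique: calcium-sensitive Fluo-8 signal, excitation 470-495, emission 515-575 nm / Measure: % activation relative to PEA EC100 response / Benchmarks: DMSO and PEA EC100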
# nonsel antag count: counter-screen for TAAR1 antagonists: nonselective antagonists | shares compounds with TAAR1 antag | 2,400 compounds, 77% hits | counterscreen cell line, calcium fluorescence, antagonist mode | inhibition, % at 3 µM; in the data active = inhibition above about 22%;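 also: CHO-Ga16 host cells stimulated with ATP at an EC80 level; 0% = agonist EC80 plus vehicle and 100% = vehicle without agonist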
# TAAR1 antag conf: confirmation of human TAAR1 antagonists; TAAR1-expressing cells, fluorescence antagonist read-out; shares compounds with TAAR1 antag; 2,400 compounds, 40% hits; AID 651785; inhibition, % at 3 µM; in the data active = inhibition above about 49%;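 also: CHO-Ga16 host cells challenged with agonist PEA near its EC80; 0% = agonist at EC80 plus vehicle and 100% = vehicle with no agonist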
# Ga16 nonsel ag: counter-screen for TAAR1 antagonists: nonselective Ga16 agonists; 2,400 compounds, 18% hits; shares compounds with TAAR1 antag; AID 651953; Ga16-expressing cells, calcium fluorescence, agonist counterscreen; activation, % at 3 µM; in the data active = activation above about 12%;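 also: 0% = vehicle wells and 100% = saturating stimulus response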
# TAAR1 ag counter: TAAR1 agonism, antagonist counter-screen; shares compounds with TAAR1 antag; 2,400 compounds, 2% hits; hTAAR1 cell line, fluorescence activation, agonist mode; activation, % at 3 µM; in the data active = activation above about 37%;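 also: CHO cells stably expressing TAAR1 with calcium dye readout; 0% = DMSO vehicle and 100% = full agonist response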
# * = called active by the depositor; nt = no result shown.
SMILES,TAAR1 antag,OXTR ag,OXTR potentiator,V1aR counter,TAAR1 ag,nonsel antag count,TAAR1 antag conf,Ga16 nonsel ag,TAAR1 ag counter
COc1cc(/C=C2/C(=N)N3C(SC)=NSC3=NC2=O)ccc1OC(=O)c1ccco1,-4,0,-4,0,-1,nt,nt,nt,nt
O=C(NCC1CCN(C(=O)C(=O)c2cccs2)CC1)c1ccc2c(c1)CCO2,0,nt,nt,nt,1,nt,nt,nt,nt
COc1cccc(C(=O)Nc2cccc(NC(=O)c3ccccc3Cl)c2)c1,68*,-1,6,0,10,20,43,8,5
Cc1cccc([C@@H]2[C@@H]3C(=O)N(Cc4ccccc4)C(=O)[C@@H]3[C@]3(Cc4ccccc4)C(=O)N(c4ccc(C(F)(F)F)cc4)C(=O)N23)c1,5,2,3,3,-1,nt,nt,nt,nt
CCOC(=O)C1=C(C)Nc2ccccc2N=C1NC(=O)c1oc2ccccc2c1COC,70*,-2,-5,0,14,30*,46,6,7
COc1ccc(NC(=O)c2ccccc2SCc2ccccc2)cc1,11,nt,nt,nt,1,nt,nt,nt,nt
COc1cccc(-c2csc(N3CCN(C(=O)Nc4ccc(F)cc4)CC3)n2)c1,79*,4,-18,5,11,55*,64*,11,6
O=C(/C=C/c1cn(-c2ccccc2)nc1-c1cccc(Cl)c1)N1CCN(c2ccccn2)CC1,53*,0,-9,0,0,18,31,3,4
Cc1ccccc1NS(=O)(=O)c1ccc(C(=O)N2CCN(c3ccccc3O)CC2)cc1,75*,9,-16,11,19,28*,41,12*,7
COc1ccc(CN(CCCn2cnc3c(OC)ncnc32)CCCn2cnc3c(OC)ncnc32)cc1,-5,nt,nt,nt,0,nt,nt,nt,nt
CCCCCCC(=O)N(O)C1CC(=O)N(c2ccc(Br)cc2)C1=O (stereo unspecified),106*,0,-5,0,-4,12,13,2,1
Cc1ccc2[nH]c(O)c(N=NC(=O)C(C)n3cnc4ccccc4c3=O)c2c1 (stereo unspecified),-18,-3,-6,-1,0,nt,nt,nt,nt
CC[n+]1c(/C=C/N(C)c2ccccc2)oc2ccc(Cl)cc21,-10,1,2,6,2,nt,nt,nt,nt
COc1ccc(C(=O)Nc2ccc3c(c2)CCCN3C(=O)c2cccs2)c(OC)c1,55*,1,-7,4,7,26*,40,5,1
COc1cccc(COC(=O)C2CCN(S(=O)(=O)c3ccc(C)cc3)CC2)c1OC,-22,0,-14,2,1,nt,nt,nt,nt
Cc1c(Cl)cnc(NC(=O)COC(=O)c2ccncc2)c1Cl,101*,1,-2,1,-3,2,-1,0,-1
COc1ccc2[nH]c3c(c2c1)CCN1C(=O)C(CC(=O)NC(C)(C)C)C[C@H](C(=O)N2CCCCC2)[C@@]31CCc1ccccc1 (stereo partly specified),8,nt,nt,nt,-2,nt,nt,nt,nt
CCCCc1c(-c2ccc(F)cc2)ncn1CCc1ccccc1OC,54*,nt,nt,nt,26,23*,38,3,43*
Cc1sc2ncn(CC(=O)NCC(=O)N3CCN(c4ccccc4F)CC3)c(=O)c2c1C,-4,0,-1,-1,0,nt,nt,nt,nt
Cc1c(CC(=O)NCCCO)c(=O)oc2cc3c(cc12)CCC(C)(C)O3,-14,0,-10,1,0,nt,nt,nt,nt
N#Cc1nc(COc2ccc(Cl)cc2)oc1NCc1ccc2c(c1)OCO2,50*,-1,-6,0,8,22*,17,0,-1
COc1c(F)c(F)c(C(=O)Nc2cccc(Cl)c2N2CCOCC2)c(F)c1F,72*,-1,-2,0,23,17,31,6,19
CC(=O)c1ccc(N2CCN(C(=O)Nc3cccc(F)c3)CC2)cc1,-11,3,-16,5,3,nt,nt,nt,nt
CC(C)(C)OC(=O)NCCCCCNC(=O)c1nc[nH]c1C(=O)N1CCc2ccccc2C1,76*,0,-5,1,22,34*,52*,11,14
Cc1ccc(-c2[nH]c3ccccc3c2C(C[N+](=O)[O-])c2ccco2)cc1 (stereo unspecified),63*,-1,-5,0,15,2,24,3,1
SMILES,TAAR1 antag,OXTR ag,OXTR potentiator,V1aR counter,TAAR1 ag,nonsel antag count,TAAR1 antag conf,Ga16 nonsel ag,TAAR1 ag counter
COc1ccccc1CCn1cnc(-c2cccc(Cl)c2)c1CC(C)C,51*,nt,nt,nt,14,33*,52*,9,38*
O=C(Nc1ccc(-c2nnc(-c3ccco3)o2)cc1)C(c1ccccc1)c1ccccc1,74*,1,-5,1,18,32*,43,6,2
CC(C)Oc1cccc(NC(=O)c2cnccc2C(F)(F)F)c1,-7,0,9,0,1,nt,nt,nt,nt
Cc1cc(C)c(OCCCCCn2ccnc2)c(C)c1,4,nt,nt,nt,12,nt,nt,nt,nt
Cc1ccc(S(=O)(=O)c2c(C)nn(C(C)(C)C)c2OC(=O)c2cccs2)cc1,-6,-2,-13,-2,1,nt,nt,nt,nt
COc1ccccc1NS(=O)(=O)c1cccc(NC(=O)Nc2ccccc2)c1,98*,15,-10,18,35,60*,94*,15*,50*
COc1ccc(CN(C)C(=O)c2cc(-c3ccc(OC)c(OC)c3)nc3ccccc23)c(OC)c1,80*,nt,nt,nt,1,26*,49*,4,3
COc1ccc(-c2cc(C(=O)N3CCN(c4ccccc4O)CC3)c3ccccc3n2)cc1OC,74*,-2,-6,0,11,26*,46,8,6
Cc1ccccc1C1c2[nH]c3ccccc3c2C[C@H]2C(=O)N(c3ccccc3C(=O)NCCCN3CCOCC3)C(=O)N12 (stereo partly specified),60*,7,-7,3,14,29*,36,7,6
O=C(NCCn1cc(SCC(=O)N2CCOCC2)c2ccccc21)c1c(F)cccc1F,28,1,0,2,7,nt,nt,nt,nt
C[C@@H]1CCCCO[C@H](CN(C)C(=O)Cc2ccccc2)[C@@H](C)CN([C@H](C)CO)C(=O)c2cc(N(C)C)ccc2O1,-4,nt,nt,nt,0,nt,nt,nt,nt
